Here are results for 23 molecules from PubChem BioAssay AID488897 (Broad Institute, 2010).

SMILES strings stand for the structures. Results filed as inconclusive are left out. Calls of active or inactive are those of the source.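 The calls were made as follows: active = fitted half-maximal concentration for caspase signal rise at or below the highest valid tested dose; inconclusive = flat fit at 30 to 70% of control, or poor fit; inactive = the rest.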 Where only a bound is given, the exact number is not on record here.

Test [1] relates to MEF A1-2A-tBid cells, caspase 3/7 luminescence, 3 h. Briefly: apoptosis induction, A1-2A-tBid fibroblasts – cell-based, tBid as inducer, caspase 3/7 luminescence, dry powder, A1 inhibitor project, dose response (AID 488897). The essentials: (§1)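 Assay system – mouse embryonic fibroblasts co-expressing A1-2A-tBid, primed by tBid · Amount – 2500 cells per well · Medium – TSA added at seeding · Compound – dose-response series, pin-transferred · Incubation – 3 h compound exposure at 37 °C, 1 h room-temperature detection · Detection – luminescence, Caspase-Glo 3/7 DEVD-luciferin reagent diluted 1:1 in 50 mM HEPES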

Assay in test [2]: as above
As to conditions: MEF A1-2A-tBid cells, caspase 3/7 luminescence, 3 h; at 150 µM (top of the series). The essentials:
as §1

On to `CCOC(=O)CSC1=N/C(=C/c2ccc(-n3cncn3)cc2)C(=O)N1C(C)=O`, for which, in test [1], the AC50 is 9.07 µM.

Turning to `C=C1[C@@H](C)[C@H]2[C@H](Cc3ccccc3)NC(=O)[C@]23[C@H](OC(C)=O)/C=C/[C@](C)(O)C(=O)[C@@H](C)C/C=C/[C@H]3[C@@H]1O`, the caspase activation in test [2] was 0.731% (inactive). Take `CCc1cc2c(=O)c(-c3cnn(-c4ccccc4)c3)c(C)oc2cc1OCC(=O)Nc1cccc(C)c1`: the AC50 in test [1] was > 100 µM (inactive). The same measure, in the same setting: as for `O=C(Oc1cccc(/C=N/Nc2nc(Nc3ccccc3)nc(N3CCOCC3)n2)c1)c1ccco1`, the figure is 17.6 µM. Still for that read-out and setting: under `COc1ccc(N(C(=O)CCl)C(C(=O)NCCc2ccccc2)c2cccs2)cc1Cl` (stereo not drawn) stands > 150 µM (inactive). As for `Cc1cccc(NC(=O)/C(C#N)=C/c2cn(CC(=O)NCc3ccco3)c3ccccc23)c1`, the AC50 in test [1] was 7.59 µM.

Turning to `COc1cc(/C=C(/C#N)c2nc3ccccc3[nH]2)ccc1OCC(=O)Nc1ccccc1C(C)C`, the caspase activation in test [2] was 1.39% (inactive). In the case of `CC(=O)OC(C)(C)/C=C/C(=O)[C@](C)(O)C1[C@H](O)C[C@@]2(C)C3CC=C4C(C[C@H](O)C(=O)C4(C)C)[C@]3(C)C(=O)C[C@]12C` (stereo partly drawn), the AC50 in test [1] was > 150 µM (inactive).

On to `Cn1c(=NC(=O)CCl)sc2ccccc21`, for which the AC50 in test [1] is 3.22 µM. Take `Cc1cc(C(=O)CCl)c(C)n1CCc1ccc(Cl)cc1`: the AC50 in test [1] is 8.01 µM. Same read-out and setting: as for `C/C1=C/C(=O)O[C@@H]2C[C@@H](CC[C@H](C)/C=C\CC1)O[C@@](O)(C1CSC(=O)N1)C2` (stereo partly drawn), the figure is 0.695 µM; as for `CCc1nnc(NC(=O)c2nc(S(=O)(=O)Cc3ccccc3)ncc2Cl)s1`, > 68 µM (inactive); as for `Cc1ccc(Sc2c([N+](=O)[O-])c(=O)n(C)c3ccccc23)cc1`, 18.1 µM. The same measure, in the same setting: as for `CC(=O)N[C@H]1[C@H](O[C@H]2CC[C@@]3(C)C(CC[C@]4(C)C3CC=C3[C@@H]5CC(C)(C)CC[C@]5(C(=O)OC5OCC(O)C(O)C5O)C(O)C[C@]34C)C2(C)C)O[C@H](COC2OCC(O)C(OC3OCC(O)C(O)C3O)C2O)[C@@H](O[C@@H]2O[C@@H](C)[C@H](O)[C@@H](O)[C@H]2O[C@@H]2O[C@@H](C)[C@H](O)[C@@H](O)[C@H]2O)[C@@H]1O` (stereo partly drawn), the figure is 12.2 µM; as for `Cc1c(CCOC(=O)c2ccc(N3CCOCC3)c([N+](=O)[O-])c2)sc[n+]1CC#N`, 16.7 µM.

For the molecule `Nc1nc(F)nc2c1ncn2[C@@H]1O[C@H](CO)[C@@H](O)[C@H]1O`, the AC50 in test [1] was 2.35 µM. Same read-out and setting: as for `Cc1cccc(CS(=O)(=O)c2ncc(Cl)c(C(=O)Nc3nnc(C(C)C)s3)n2)c1`, the figure is > 46 µM (inactive); as for `Cc1ccc(CS(=O)(=O)c2ncc(Cl)c(C(=O)Nc3nnc(C(C)C)s3)n2)cc1`, > 46 µM (inactive); as for `O=C(CCl)N=c1sccn1Cc1ccccc1Cl`, 1.93 µM. As to `COc1cccc(C(=O)C(C#N)=C(SC)SC)c1`, the AC50 in test [1] was 2.71 µM. Still for that read-out and setting: under `CC(C)(C)n1nc(-c2ccc(Cl)cc2)c2c(N)ncnc21` stands > 150 µM (inactive). In the case of `C=C1[C@@H](C)[C@H]2[C@H](Cc3ccccc3)NC(=O)[C@]23OC(=O)/C=C\[C@H](O)CCC[C@@H](C)C/C=C/[C@H]3[C@@H]1O`, in test [1], the AC50 is 12.7 µM. The same measure, in the same setting: as for `Cc1c(C=O)c(C=O)c(C)n1Cc1ccccc1`, the figure is 6.11 µM.
